Assay [1] has as its target Muscarinic acetylcholine receptor. As to the kind of experiment: Muscarinic acetylcholine receptor binding (rat cortical membranes) was determined by displacement of [3H]quinuclidinyl benzylate [3H]QNB). For orientation: Displacement assays read how much labelled ligand stays bound in the presence of the test substance.
Assay [2] has as its target Neuronal nicotinic acetylcholine receptor. Put plainly: Binding affinity at NAChRs was determined by measuring the displacement of ([3H]Nic) from a preparation of rat cortical membranes. In kind it is cell membranes, Membrane.
The species named for a further assay is Rattus norvegicus. As to the kind of experiment: The efficiency of the compound (300 micro M) to stimulate ([3H]DA) release. In kind it is functional.
Assay [3] has as its target T1, Nicotinic acetylcholine receptor alpha2/beta4 (Homo sapiens, UniProt P30926+Q15822). Put plainly: The compound was tested on recombinant human alpha2-beta4 cell lines of Human embryonic kidney for nicotinic acetylcholine receptor agonist functional potency. The essentials:
(§1)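 Stably transfected human recombinant NAChR cell lines: HEK293 for α2β4, α3β4, α4β4 and α4β2; human RD cells for fetal α1β1γδ muscle receptor. Agonist-evoked Ca2+ entry read as change in [Ca2+]i with fluo-3. Highest concentration tested 300 μM.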

Assay [4] addresses T2, Neuronal acetylcholine receptor; alpha4/beta4 (Homo sapiens, UniProt P30926+P43681). As to the kind of experiment: The compound was tested on recombinant human alpha4-beta4 cell lines of Human embryonic kidney for nicotinic acetylcholine receptor agonist functional potency. The essentials: as §1
Target sequence in this assay (P30926 whole entry): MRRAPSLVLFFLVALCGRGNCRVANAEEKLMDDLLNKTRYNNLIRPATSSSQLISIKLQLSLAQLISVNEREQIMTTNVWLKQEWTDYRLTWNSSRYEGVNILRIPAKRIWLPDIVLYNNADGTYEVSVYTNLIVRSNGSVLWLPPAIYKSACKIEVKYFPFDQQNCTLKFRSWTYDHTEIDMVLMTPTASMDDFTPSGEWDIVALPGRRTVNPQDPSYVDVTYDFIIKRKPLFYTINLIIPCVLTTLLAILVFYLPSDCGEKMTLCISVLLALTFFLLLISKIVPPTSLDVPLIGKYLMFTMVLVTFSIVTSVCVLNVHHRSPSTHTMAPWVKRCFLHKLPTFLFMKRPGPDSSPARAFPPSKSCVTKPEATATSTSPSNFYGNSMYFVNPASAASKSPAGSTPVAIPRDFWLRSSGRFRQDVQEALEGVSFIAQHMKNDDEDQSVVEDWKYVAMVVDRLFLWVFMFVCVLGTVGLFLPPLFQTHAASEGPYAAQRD
Target sequence in this assay (P43681 whole entry): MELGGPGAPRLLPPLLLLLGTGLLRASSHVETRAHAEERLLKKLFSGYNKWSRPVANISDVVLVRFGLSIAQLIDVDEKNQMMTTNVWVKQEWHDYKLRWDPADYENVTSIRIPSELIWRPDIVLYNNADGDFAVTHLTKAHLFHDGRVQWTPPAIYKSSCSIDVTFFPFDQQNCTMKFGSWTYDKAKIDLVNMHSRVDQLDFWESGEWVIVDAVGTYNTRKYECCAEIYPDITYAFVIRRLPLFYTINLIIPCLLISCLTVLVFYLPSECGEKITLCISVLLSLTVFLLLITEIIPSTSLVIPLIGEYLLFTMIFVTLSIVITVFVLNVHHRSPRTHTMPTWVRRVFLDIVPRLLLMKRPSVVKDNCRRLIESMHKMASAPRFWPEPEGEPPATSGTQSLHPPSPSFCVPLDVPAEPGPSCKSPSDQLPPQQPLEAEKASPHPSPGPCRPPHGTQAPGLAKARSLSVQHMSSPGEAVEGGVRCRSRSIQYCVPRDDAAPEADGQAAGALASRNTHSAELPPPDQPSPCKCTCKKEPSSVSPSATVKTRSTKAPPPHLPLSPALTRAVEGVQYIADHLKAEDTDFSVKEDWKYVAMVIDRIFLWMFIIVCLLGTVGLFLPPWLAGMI
The target in assay [5] is T3, Neuronal acetylcholine receptor; alpha3/beta4 (Homo sapiens, UniProt P30926+P32297). Put plainly: The compound was tested on recombinant human alpha3-beta4 cell lines of Human embryonic kidney for nicotinic acetylcholine receptor agonist functional potency. The essentials:
as §1

The target in assay [6] is Acetylcholine receptor; alpha1/beta1/delta/gamma (Homo sapiens, UniProt P02708+P07510+P11230+Q07001). Put plainly: (§2) The compound was tested on recombinant human alpha-1-beta-1-gamma-delta cell lines of […] for nicotinic acetylcholine receptor agonist functional potency.
The target in assay [7] is Muscle-type nicotinic acetylcholine receptor. The assay is described as §2.
Assay [8] concerns the target T1, Nicotinic acetylcholine receptor alpha2/beta4. Put plainly: The compound was tested on recombinant human alpha2-beta4 cell lines of HUman embryonic kidney for nicotinic acetylcholine receptor agonist efficacy.
Assay [9] has as its target Neuronal acetylcholine receptor; alpha4/beta2 (Homo sapiens, UniProt P17787+P43681). As to the kind of experiment: The compound was tested on recombinant human alpha4-beta2 cell lines of Human embryonic kidney for nicotinic acetylcholine receptor agonist functional potency; IA=inactive. The essentials: as §1
In assay [10] the target is T2, Neuronal acetylcholine receptor; alpha4/beta4. Put plainly: The compound was tested on recombinant human alpha4-beta4 cell lines of HUman embryonic kidney for nicotinic acetylcholine receptor agonist functional potency. The essentials:
as §1
Target sequence in this assay (P43681 whole entry, looked up): as the sequence (P43681 whole entry) above
Target sequence in this assay (P30926 whole entry, looked up): as the sequence (P30926 whole entry) above

The target in assay [11] is T3, Neuronal acetylcholine receptor; alpha3/beta4. Put plainly: The compound was tested on recombinant human alpha3-beta4 cell lines of HUman embryonic kidney for nicotinic acetylcholine receptor agonist functional potency. Summed up: as §1

Here are results for six compounds from ChEMBL document CHEMBL1129686, “(S)-(-)-5-ethynyl-3-(1-methyl-2-pyrrolidinyl)pyridine maleate (SIB-1508Y): a novel anti-parkinsonian agent with selectivity for neuronal nicotinic acetylcholine receptors” (J Med Chem, 1996).

Where “and” joins values, the source holds several entries; their conditions need not be identical. Equal entries are not always repeated.

T1 sequence (P02708 whole entry): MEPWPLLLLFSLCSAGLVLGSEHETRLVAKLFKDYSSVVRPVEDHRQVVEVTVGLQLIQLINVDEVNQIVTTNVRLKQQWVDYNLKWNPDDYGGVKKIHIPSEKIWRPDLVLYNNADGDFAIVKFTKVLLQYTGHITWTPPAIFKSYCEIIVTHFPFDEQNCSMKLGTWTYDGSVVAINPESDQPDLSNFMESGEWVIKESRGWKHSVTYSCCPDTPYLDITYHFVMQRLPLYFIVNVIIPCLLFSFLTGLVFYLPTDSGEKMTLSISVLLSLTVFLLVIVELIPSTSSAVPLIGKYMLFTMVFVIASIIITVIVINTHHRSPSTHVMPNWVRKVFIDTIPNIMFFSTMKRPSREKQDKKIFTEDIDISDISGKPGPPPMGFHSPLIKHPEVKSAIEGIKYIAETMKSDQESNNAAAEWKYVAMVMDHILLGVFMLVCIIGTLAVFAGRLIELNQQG
T1 sequence (P30926 whole entry): as the sequence (P30926 whole entry) above
T3 sequence (P30926 whole entry): as above
T3 sequence (P32297 whole entry): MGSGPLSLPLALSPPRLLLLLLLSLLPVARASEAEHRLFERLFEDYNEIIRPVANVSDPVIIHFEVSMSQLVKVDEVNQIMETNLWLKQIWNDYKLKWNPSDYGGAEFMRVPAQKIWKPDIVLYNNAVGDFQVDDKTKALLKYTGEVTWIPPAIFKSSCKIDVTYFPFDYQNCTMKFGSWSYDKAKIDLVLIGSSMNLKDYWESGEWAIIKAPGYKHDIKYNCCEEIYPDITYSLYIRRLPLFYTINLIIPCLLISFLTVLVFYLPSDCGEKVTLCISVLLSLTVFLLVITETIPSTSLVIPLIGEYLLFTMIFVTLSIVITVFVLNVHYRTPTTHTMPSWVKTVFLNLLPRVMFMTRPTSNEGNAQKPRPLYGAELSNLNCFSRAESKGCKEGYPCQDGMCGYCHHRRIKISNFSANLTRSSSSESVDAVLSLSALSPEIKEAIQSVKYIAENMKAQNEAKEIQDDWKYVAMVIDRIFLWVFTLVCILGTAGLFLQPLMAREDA
Chain of Acetylcholine receptor; alpha1/beta1/delta/gamma (P02708 whole entry): as the sequence (P02708 whole entry) above
Chain of Acetylcholine receptor; alpha1/beta1/delta/gamma (P07510 whole entry): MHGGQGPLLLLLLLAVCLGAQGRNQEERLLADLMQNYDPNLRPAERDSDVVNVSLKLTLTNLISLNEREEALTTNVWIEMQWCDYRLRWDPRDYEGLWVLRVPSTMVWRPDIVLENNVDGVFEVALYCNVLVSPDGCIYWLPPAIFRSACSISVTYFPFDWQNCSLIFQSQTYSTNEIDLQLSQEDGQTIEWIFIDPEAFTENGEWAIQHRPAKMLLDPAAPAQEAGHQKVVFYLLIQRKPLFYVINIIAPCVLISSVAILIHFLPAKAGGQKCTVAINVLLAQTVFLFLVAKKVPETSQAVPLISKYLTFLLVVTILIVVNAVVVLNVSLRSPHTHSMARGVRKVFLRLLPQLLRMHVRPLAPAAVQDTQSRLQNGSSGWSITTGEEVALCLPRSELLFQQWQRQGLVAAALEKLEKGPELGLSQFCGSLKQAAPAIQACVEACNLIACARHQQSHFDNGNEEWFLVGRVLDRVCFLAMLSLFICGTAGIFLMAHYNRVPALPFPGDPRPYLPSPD
Chain of Acetylcholine receptor; alpha1/beta1/delta/gamma (P11230 whole entry): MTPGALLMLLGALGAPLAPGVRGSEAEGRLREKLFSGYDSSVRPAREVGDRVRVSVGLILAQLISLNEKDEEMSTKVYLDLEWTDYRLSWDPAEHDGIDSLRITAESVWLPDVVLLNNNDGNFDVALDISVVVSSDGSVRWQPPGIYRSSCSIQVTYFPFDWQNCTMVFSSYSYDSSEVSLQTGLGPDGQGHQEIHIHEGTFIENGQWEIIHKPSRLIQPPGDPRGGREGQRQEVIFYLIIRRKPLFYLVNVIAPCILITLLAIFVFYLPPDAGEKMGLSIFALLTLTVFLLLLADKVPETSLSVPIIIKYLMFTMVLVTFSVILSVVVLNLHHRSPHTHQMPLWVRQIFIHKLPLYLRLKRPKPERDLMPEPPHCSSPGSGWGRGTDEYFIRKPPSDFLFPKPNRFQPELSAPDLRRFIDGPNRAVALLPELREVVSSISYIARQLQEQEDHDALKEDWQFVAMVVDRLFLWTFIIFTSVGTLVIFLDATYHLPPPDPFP
Chain of Acetylcholine receptor; alpha1/beta1/delta/gamma (Q07001 whole entry): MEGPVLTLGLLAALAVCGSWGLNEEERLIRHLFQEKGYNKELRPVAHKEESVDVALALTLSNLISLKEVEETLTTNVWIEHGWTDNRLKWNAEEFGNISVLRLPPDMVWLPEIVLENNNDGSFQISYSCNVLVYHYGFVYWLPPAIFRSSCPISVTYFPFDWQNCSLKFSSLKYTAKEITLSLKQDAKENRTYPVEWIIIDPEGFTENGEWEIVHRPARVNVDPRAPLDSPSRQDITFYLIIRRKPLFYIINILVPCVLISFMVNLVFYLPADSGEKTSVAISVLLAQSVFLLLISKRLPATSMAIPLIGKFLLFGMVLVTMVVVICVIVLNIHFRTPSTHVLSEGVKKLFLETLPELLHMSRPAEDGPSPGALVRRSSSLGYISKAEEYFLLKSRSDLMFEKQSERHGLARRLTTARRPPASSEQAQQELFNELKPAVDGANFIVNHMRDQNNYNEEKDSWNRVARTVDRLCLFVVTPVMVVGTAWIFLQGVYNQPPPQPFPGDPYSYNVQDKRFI
Chain of Neuronal acetylcholine receptor; alpha4/beta2 (P17787 whole entry): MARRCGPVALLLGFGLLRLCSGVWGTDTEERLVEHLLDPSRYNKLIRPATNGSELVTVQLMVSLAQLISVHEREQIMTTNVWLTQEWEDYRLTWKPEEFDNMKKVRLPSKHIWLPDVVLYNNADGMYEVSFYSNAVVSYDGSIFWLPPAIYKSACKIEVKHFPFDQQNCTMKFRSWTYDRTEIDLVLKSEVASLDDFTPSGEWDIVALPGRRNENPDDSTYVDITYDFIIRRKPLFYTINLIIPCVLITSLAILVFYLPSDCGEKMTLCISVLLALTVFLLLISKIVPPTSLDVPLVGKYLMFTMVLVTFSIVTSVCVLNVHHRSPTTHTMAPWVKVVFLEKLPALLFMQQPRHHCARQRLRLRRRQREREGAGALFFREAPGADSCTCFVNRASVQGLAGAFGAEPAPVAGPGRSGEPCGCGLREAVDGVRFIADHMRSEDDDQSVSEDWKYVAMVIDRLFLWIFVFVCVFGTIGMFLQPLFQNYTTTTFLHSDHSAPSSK
Chain of Neuronal acetylcholine receptor; alpha4/beta2 (P43681 whole entry): as the sequence (P43681 whole entry) above

By IC50 is commonly meant the concentration at which inhibition is half-maximal. On to `CCc1cncc(C2CCCN2C)c1` (stereo not given), for which the IC50 in assay [1] amounted to 5.8 µM; in assay [2] it was 0.011 µM. This compound showed a Release in the assay listed under Rattus norvegicus of 27.5%.
The EC50 is the concentration needed to bring the measured effect to its halfway point. For the compound `C#Cc1cncc(C2CCCN2C)c1` (stereo not given), the EC50 was 15 µM and 39 µM in assay [3]; 25 µM and 23 µM in assay [4]; 41 µM and 34 µM in [5]; 52 µM and 53 µM in assay [6]. For the same compound, the IC50 in assay [1] came to 10.1 µM; in [2], 0.0046 µM. The compound further displayed a Release in the assay listed under Rattus norvegicus of 143%.
`CN1CCC[C@H]1c1cccnc1` [NICOTINE]: the values for the EC50 in assay [3] and in assay [7] were 10 µM and 65 µM, respectively.
On to `CN1CCCC1c1cncc(Br)c1` (stereo not given), for which the IC50 came out at 1.6 µM in [1] and 0.019 µM in assay [2]. The Release in the assay listed under Rattus norvegicus is on record as 69%.
Consider `C#Cc1cncc([C@@H]2CCCN2C)c1` [ALTINICLINE], for which the EC50 is 5 µM and 49 µM in assay [3]; 9 µM and 26 µM in assay [4]; 23 µM and 52 µM in assay [5]. Also, the results for the IC50 in assay [1] and in [2] were 8.9 µM and 0.003 µM, respectively. This compound registered a Release in the assay listed under Rattus norvegicus of 163%.
For the compound `C#Cc1cncc([C@H]2CCCN2C)c1`, the EC50 in assay [3] was 29 µM; in assay [5], 68 µM; in assay [9], “Not Active”; in assay [10], 31 µM and 8 µM; in [11], 68 µM. The Efficacy in [8] is 9%. Also, the IC50 amounted to 4.5 µM in assay [1] and 0.075 µM in assay [2]. The compound further returned a Release in the assay filed under Rattus norvegicus of 55%.
